Source: PubChem BioAssay (several laboratories)
TRPC4 block – inhibitors of mouse TRPC4 channel; Q9QUQ5; actives 0.39% (n = 300,000); HEK293 TRPC4beta/mu-opioid, DAMGO-evoked Fluo4 calcium flux; active compounds read low; B-score at 10 µM; AID 2247;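 active = B-score over 3 SD under the library average, no early fluorescence shift, positive overall ratio signal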
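Assay system: HEK293 cells with stable TRPC4beta plus mu-opioid receptor expression; Probe or stimulus: DAMGO in two steps, submaximal then maximal; Dosing: single-point compound dosing; Measured by: Fluo4 calcium-dye fluorescence, kinetic read; Read-out basis: B score from integrated Fluo4 fluorescence ratio.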
FID counter – fluorescent intercalator displacement, NS3 helicase counter-screen; DNA fluorescent intercalator displacement, fluorescence; inhibition, % at 7.9 µM; actives 0.17% (n = 290,000); AID 1845; in the data active = inhibition above about 37%;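 note: higher means more ethidium bromide displaced from hairpin DNA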
TRPC4 PAM – TRPC4 (mouse) allosteric potentiation; actives 0.42% (n = 310,000); HEK293 TRPC4beta/mu-opioid, DAMGO EC20, Fluo-4 Ca2+ flux; active compounds read high; B-score at 10 µM; AID 2227; Q9QUQ5;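 active = B-score of calcium response area above 5 SD of library B-scores, with initial fluorescence ratio within 5 SD of library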
TRPC4 agonist – TRPC4 (mouse) channel activation | Q9QUQ5 | AID 2237 | HEK293 TRPC4beta/mu-opioid, Fluo4 calcium fluorescence; active compounds read high | actives 0.49% (n = 310,000) | B-score at 10 µM;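 active = B-score above 5 SD of library B-scores, and initial fluorescence ratio not above library mean plus 5 SD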;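 note: positive B-score marks a calcium rise read as TRPC4 activation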
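Material: HEK293 stable line with TRPC4beta plus mu-opioid receptor; technique: Fluo4 calcium-sensitive dye fluorescence, kinetic, 1 Hz baseline; timing: Fluo4 dye loading 45 min at room temperature, 110 s recording; controls: assay buffer as low control, maximal DAMGO as high control; read-out: integrated baseline-normalised fluorescence ratio, converted to per-well B score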
TRPC6 inhibitor – blocks the mouse TRPC6 cation channel | Q61143 | HEK293-TRPC6, membrane potential dye, ACh-evoked depolarization; active compounds read low | B-score at 10 µM | actives 1.1% (n = 310,000);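 active = B-score under library mean minus 3 SD, initial fluorescence not abnormally high, positive integrated signal ratio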;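 note: B-score derived from integrated fluorescence ratio over the kinetic read; more negative B-score means stronger inhibition of depolarization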
Target sequence (Q61143 whole entry, looked up): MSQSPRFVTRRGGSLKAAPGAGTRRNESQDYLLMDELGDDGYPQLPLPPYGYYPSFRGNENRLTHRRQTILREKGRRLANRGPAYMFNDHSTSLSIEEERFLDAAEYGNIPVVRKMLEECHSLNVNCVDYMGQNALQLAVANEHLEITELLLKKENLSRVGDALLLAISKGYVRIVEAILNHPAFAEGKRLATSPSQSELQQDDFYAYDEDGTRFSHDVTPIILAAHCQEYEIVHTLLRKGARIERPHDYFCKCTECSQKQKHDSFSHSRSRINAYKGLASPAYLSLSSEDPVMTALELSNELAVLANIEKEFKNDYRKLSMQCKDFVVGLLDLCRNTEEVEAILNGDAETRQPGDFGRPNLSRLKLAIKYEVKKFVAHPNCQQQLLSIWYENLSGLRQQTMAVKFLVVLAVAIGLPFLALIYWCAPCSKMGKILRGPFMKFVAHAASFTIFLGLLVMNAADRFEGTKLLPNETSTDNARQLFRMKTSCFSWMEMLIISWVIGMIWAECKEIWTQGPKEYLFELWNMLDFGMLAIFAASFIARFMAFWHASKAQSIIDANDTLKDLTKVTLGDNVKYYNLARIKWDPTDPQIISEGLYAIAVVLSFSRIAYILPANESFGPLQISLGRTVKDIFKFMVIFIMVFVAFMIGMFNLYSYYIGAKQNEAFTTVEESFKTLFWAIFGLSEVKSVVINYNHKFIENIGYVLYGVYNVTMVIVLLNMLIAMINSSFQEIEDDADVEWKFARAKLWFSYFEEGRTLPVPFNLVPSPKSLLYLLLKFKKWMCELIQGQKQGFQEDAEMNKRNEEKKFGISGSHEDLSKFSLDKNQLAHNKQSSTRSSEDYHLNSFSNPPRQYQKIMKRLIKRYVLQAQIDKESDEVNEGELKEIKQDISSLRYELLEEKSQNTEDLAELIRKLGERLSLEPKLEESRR
TRPC6 activator – activators of mouse TRPC6 channel; Q61143; HEK293-TRPC6 membrane potential dye fluorescence; active compounds read high; B-score at 10 µM; actives 0.13% (n = 310,000); AID 2550;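 active = B-score of the integrated fluorescence ratio above library mean plus 3 SD, and starting fluorescence ratio within library mean plus 5 SD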;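 note: higher score means more depolarization so channel activation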
TRPC4 sel inh 2 – mouse TRPC4 off-target activity of TRPC6 inhibitors, second screen; shares compounds with TRPC6 inhibitor; HEK293 TRPC4/MOR, membrane potential dye fluorescence; channel activated by saturating DAMGO dose; inhibition, % at 10 µM; actives 42% (n = 920); AID 2776;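 active = compounds whose fluorescence signal differed from control wells by over 3 SD, either direction, in both duplicate plates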
TRPC4 spec – selectivity of TRPC6 inhibitors: effect on mouse TRPC4; actives 61% (n = 920); AID 2777; HEK293 TRPC4/mu-opioid, membrane potential fluorescence; shares compounds with TRPC6 inhibitor; activity change, negative = inhibition, % at 10 µM;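 active = rise or fall in signal beyond 3 SD of buffer-only wells in both replicate plates, either sign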;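 note: integrated kinetic ratio of fluorescence range over baseline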
HEK293 MPD ctr 2-1 – second counter-screen for TRPC6 inhibitors: parental HEK293 cells. shares compounds with TRPC6 inhibitor. parental HEK293 membrane potential dye fluorescence; maximal acetylcholine challenge after compound addition. signal change vs control, % at 10 µM. actives 31% (n = 920);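 active = membrane potential signal moving either way by over 3 SD of the maximum-effect control, in both duplicate plates, meaning non-specific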
HEK293 MPD ctr-1 – parental HEK293 nonspecific activity of TRPC6 inhibitors; shares compounds with TRPC6 inhibitor; parental HEK293 membrane potential dye fluorescence; membrane potential signal change, % at 10 µM; actives 60% (n = 920);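 active = membrane potential signal shifting up or down by more than 3 SD of buffer-only wells, on both duplicate plates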
HEK293 MPD ctr-2 – parental HEK293 nonspecific activity of TRPC6 modulators; shares compounds with TRPC6 inhibitor; membrane potential dye fluorescence; membrane potential signal change, % at 10 µM; actives 51% (n = 2,400); AID 488924;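 active = membrane potential signal moves up or down beyond 5 SD from buffer-only wells, on both duplicate plates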
HEK293 MPD ctr 2-2 – second check of TRPC6 modulator effects in parental HEK293 cells | shares compounds with TRPC6 inhibitor | membrane potential dye fluorescence; after compound, maximal acetylcholine stimulation | inhibition, % at 10 µM | actives 14% (n = 2,400) | AID 488926;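 active = membrane potential signal drops by more than 5 SD from the mean control signal, in both duplicate plates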
TRPC4 ctr mod – mouse TRPC4 off-target activity of TRPC6 modulators | shares compounds with TRPC6 inhibitor | HEK293 TRPC4/mu-opioid, membrane potential fluorescence | percent change from control (negative = decrease, positive = increase), % at 10 µM | actives 69% (n = 2,400) | AID 488927;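 active = membrane potential signal moved up or down beyond 5 SD of buffer control wells, in both duplicate plates, actives on both sides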
TRPC4/MOR inh 2 – mouse TRPC4 off-target activity of TRPC6 modulators, second screen; shares compounds with TRPC6 inhibitor; HEK293 TRPC4/mu-opioid, membrane potential dye fluorescence; stimulated with maximal-effect DAMGO; inhibition, % at 10 µM; actives 55% (n = 2,400);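 active = drop in membrane potential signal beyond 5 SD of the control wells in both duplicate plates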;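 note: TRPC4 counter screen for TRPC6 hits run under conditions tuned for TRPC6 not TRPC4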
TRPC6 block conf – mouse TRPC6 inhibitor confirmation. inhibition, % at 10 µM. actives 43% (n = 3,300). shares compounds with TRPC6 inhibitor. HEK293-TRPC6, membrane potential dye, ACh-evoked depolarization;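 active = fluorescence ratio falls more than 5 SD below the full-stimulation control mean, in both duplicate runs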;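 note: integrated fluorescence ratio of peak minus minimum over baseline after agonist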
TRPC6 act confirm – mouse TRPC6 activator confirmation | activation, % at 10 µM | shares compounds with TRPC6 inhibitor | actives 11% (n = 2,800) | HEK293-TRPC6 membrane potential dye fluorescence, FDSS;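 active = ratio signal rise beyond 5 SD above unstimulated control wells' mean, seen in both duplicate runs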
Of the large screens only hits and unclear results are named; the others gave an inactive call (follow-up assays come after a bar, where shown). An excerpt weighted towards active compounds, which were near 2.3% of everything screened.

CCOC(=O)C1=C(C)OC(N)=C(C#N)C1c1cc2c(cc1Br)OCO2 (configuration not stated)	TRPC6 inhibitor -5.2 | HEK293 MPD ctr-2 inactive | HEK293 MPD ctr 2-2 inactive | TRPC4 ctr mod inactive | TRPC4/MOR inh 2 inactive | TRPC6 block conf inactive | TRPC6 act confirm inactive
CCOC(=O)c1c(NC(=O)C2C3C=CC(CC3)C2C(=O)O)sc(C)c1CC (configuration not stated)	TRPC6 activator 12 | HEK293 MPD ctr-2 110% | HEK293 MPD ctr 2-2 inactive | TRPC4 ctr mod 21% | TRPC4/MOR inh 2 inactive | TRPC6 block conf inactive | TRPC6 act confirm 60%
CN(C)CCC(Oc1ccccc1OCc1ccccc1)c1ccccc1 (configuration not stated)	TRPC6 inhibitor -5.9 (no result: FID counter) | HEK293 MPD ctr-2 257% | HEK293 MPD ctr 2-2 inactive | TRPC4 ctr mod 49% | TRPC4/MOR inh 2 85% | TRPC6 block conf 44%
O=C(Nc1cccc(C(F)(F)F)c1)c1cccc(NS(=O)(=O)c2ccc(Br)c(C(=O)O)c2)c1	none
COc1cc(/C=C/C(=O)CC(=O)/C=C/c2ccc(O)c(OC)c2)ccc1O	TRPC4 agonist 84, TRPC6 activator 75.4 | HEK293 MPD ctr-2 active | HEK293 MPD ctr 2-2 inactive | TRPC4 ctr mod 380.0% | TRPC4/MOR inh 2 inactive | TRPC6 block conf inactive | TRPC6 act confirm 524.0%
Cc1ccc(/C=c2\sc3n(c2=O)CN(c2ccc(Br)cc2)CN=3)o1	TRPC6 inhibitor -5.6 | HEK293 MPD ctr-2 inactive | HEK293 MPD ctr 2-2 inactive | TRPC4 ctr mod inactive | TRPC4/MOR inh 2 inactive | TRPC6 block conf inactive | TRPC6 act confirm inactive
O=C(Oc1c(CN2CCOCC2)cc(Cl)c2cccnc12)c1ccccc1	none
COC(=O)Nc1ccc2c(c1)N(C(=O)CCN1CCN3CCCC3C1)c1ccccc1CC2 (configuration not stated)	none
N=c1c(C(=O)NCc2ccccc2)cc2c(=O)n3ccccc3nc2n1Cc1ccco1	none
O=C(O)CCCCCN1C(=O)C(O)=C(C(=O)/C=C/c2ccccc2)C1c1cccc([N+](=O)[O-])c1 (configuration not stated)	TRPC6 activator 17 | HEK293 MPD ctr-2 inactive | HEK293 MPD ctr 2-2 inactive | TRPC4 ctr mod 9.5% | TRPC4/MOR inh 2 inactive | TRPC6 block conf inactive | TRPC6 act confirm 39%
COc1ccc(Br)cc1/C(C)=N/NC1=NCCN1	none
CC1CCCN(C(=O)COC(=O)c2cc(-c3cccs3)nn2-c2ccccc2)C1 (configuration not stated)	TRPC6 inhibitor -6.5 (no result: FID counter) | HEK293 MPD ctr-2 113% | HEK293 MPD ctr 2-2 inactive | TRPC4 ctr mod 18% | TRPC4/MOR inh 2 inactive | TRPC6 block conf 50%
NC(=O)CCCn1c(C(=O)c2ccc(Cl)cc2)c2ccc(C(F)(F)F)cc2[n+]1[O-]	none (no result: FID counter)
CCOC(=O)c1ccc(NC(=S)N2CCCC(C)C2)cc1 (configuration not stated)	TRPC6 inhibitor -5 | HEK293 MPD ctr-2 inactive | HEK293 MPD ctr 2-2 inactive | TRPC4 ctr mod inactive | TRPC4/MOR inh 2 inactive | TRPC6 block conf inactive | TRPC6 act confirm inactive
Cc1[nH]c2ccccc2c1SCCN	none
O=C(OCC(=O)N1CCCc2ccccc21)c1ccc(F)c(S(=O)(=O)N2CCOCC2)c1	none (no result: FID counter)
CN1CCCC(C(=O)C(C#N)c2ccccc2)C1 (configuration not stated)	none
CSCC[C@H](NC(=O)c1ccco1)c1nnc2ccccn12	none
N=c1c(C(=O)NCc2ccco2)cc2c(=O)n3ccccc3nc2n1Cc1ccccc1	TRPC6 inhibitor -7.1 | HEK293 MPD ctr-2 inactive | HEK293 MPD ctr 2-2 inactive | TRPC4 ctr mod -40% | TRPC4/MOR inh 2 46% | TRPC6 block conf inactive | TRPC6 act confirm inactive
CCCN(CC(=O)Nc1ccccc1C)C(=O)c1ccc(=O)n(Cc2ccccc2)n1	TRPC6 inhibitor -5.1 (no result: FID counter) | HEK293 MPD ctr-2 90% | HEK293 MPD ctr 2-2 inactive | TRPC4 ctr mod 16% | TRPC4/MOR inh 2 inactive | TRPC6 block conf inactive | TRPC6 act confirm inactive
CCCCOc1ccc(C2=CSC3=NCCN23)cc1[N+](=O)[O-]	TRPC6 inhibitor -5.1 | HEK293 MPD ctr-2 -75% | HEK293 MPD ctr 2-2 inactive | TRPC4 ctr mod -20% | TRPC4/MOR inh 2 44% | TRPC6 block conf 44% | TRPC6 act confirm inactive
C/C=C(\C)CN1CCC(n2nccc2NC(=O)CCOc2ccccc2)CC1	none
CCN(CC)CCCNC(=O)c1cc2nc3c(c(C(F)(F)F)n2n1)CCc1ccccc1-3	TRPC6 inhibitor -6.7 | TRPC4 sel inh 2 65% | TRPC4 spec inactive | HEK293 MPD ctr 2-1 inactive | HEK293 MPD ctr-1 0.8% | TRPC6 block conf inactive | TRPC6 act confirm inactive
OC(C#CCN1CCCC1)(c1ccccc1)c1cccnc1 (configuration not stated)	TRPC6 inhibitor -6.09 | HEK293 MPD ctr-2 inactive | HEK293 MPD ctr 2-2 69.0% | TRPC4 ctr mod inactive | TRPC4/MOR inh 2 inactive | TRPC6 block conf 81.5% | TRPC6 act confirm inactive
Cc1ccc(-n2nc(C)c(C(=O)N3CCN(C(=O)c4ccco4)CC3)c2-n2cccc2)cc1	none
CN(C)c1cc(-c2ccccc2)nc(N)n1	TRPC6 inhibitor -6.51 (no result: FID counter) | HEK293 MPD ctr-2 -72.5% | HEK293 MPD ctr 2-2 inactive | TRPC4 ctr mod -14.5% | TRPC4/MOR inh 2 51.0% | TRPC6 block conf inactive | TRPC6 act confirm inactive
